The list is not random: actives were taken first. Their share in the collection is about 2.3%.
HIV Env fusion: inhibitors of HIV-1 Env-driven cell-cell fusion, primary screen, HeLa-JRFL effector, CEM21 target cells, luciferase | inhibition, % at 12.3 µM | hit rate 1.1% among 360,000 | AID 651610, 2012;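 active = mean replicate inhibition score of at least 50 and every replicate individually at or above 50; inconclusive = only one of the two criteria met; inactive = mean below 50 and not all replicates reaching 50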;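 also: 0% = plate neutral controls and 100% = maraviroc near 300 nM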
PGC1a acetyl inh: inhibitors of PGC1a acetylation signal, primary screen, cell-based, U2OS, AlphaScreen, inhibitor mode. inhibition, % at 15.6 µM. hit rate 0.17% among 350,000. AID 651687, 2012. AlphaScreen anti-acetyl-lysine; with virally co-expressed GCN5 acetyltransferase;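 active = every replicate shows inhibition of at least 40%; inconclusive = mean inhibition at least 40% but some replicate below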;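 also: 0% = neutral control wells and 100% = positive control wells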
PAX8 inh HTS: inhibitors of PAX8-driven TPO luciferase reporter, primary screen, RMG-I cells, single concentration | hit rate 1.2% among 360,000 | AID 652154, 2013 | inhibition, % at 12.6 µM | SteadyGlo, 24 h;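 active = mean replicate inhibition at least 60% with every replicate also reaching 60%; inconclusive = only one of the two criteria is met; inactive = mean below 60% and not all replicates reaching 60%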;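 also: luciferase light reporting Pax8 driven TPO promoter activity; plate controls were median of neutral control wells for no effect and mitoxantrone controls for full effect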
FN deposition inh: inhibitors of fibronectin matrix deposition, primary screen, AH1F cells, Alexa488-fibronectin fluorescence, plate reader. AH1F fibroblasts, overnight. inhibition, % at 12.6 µM. hit rate 0.086% among 350,000;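 active = mean inhibition across replicates of 30% or more, regardless of how many single replicates reach that level; inconclusive = mean under 30% yet at least half of replicates reach 30%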;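 also: positive control wells lacked labelled fibronectin entirely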
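Material: AH1F fibroblast monolayer depositing Alexa488-labelled fibronectin into matrix / Amount: 10000 AH1F cells per well / Signal: fluorescence 485/525 nm / Medium: DMEM, 2% serum / Compound: single dose, pinned / Incubation: 1 h cell adhesion before compound, then overnight fibronectin incubation / Reagent: Alexa488-FN, 24 nM final / Read-out: inhibition of fibronectin deposition signal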
EWS-Fli inh: EWS/Fli-driven NR0B1 reporter inhibitors, primary screen, A673 cells, NR0B1 luciferase, luminescence, MLPCN library; viability-normalised; inhibition, % at 12.6 µM; hit rate 0.67% among 350,000;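 active = mean inhibition of at least 50% after viability correction, with every replicate also passing that limit; inconclusive = mean reaches 50% but only one of two replicates passes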;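 also: firefly luciferase signal divided by Alamar Blue viability fluorescence both relative to DMSO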
F508del corr: F508del CFTR correction, initial screen, CFBE line, single point. CFBE cells, YFP halide quenching; stimulated with forskolin plus potentiator P3; % fluorescence drop versus neutral controls. activity (quench increase), % at 7.58 µM. hit rate 0.36% among 350,000. AID 720511, 2013;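 active = mean added fluorescence quench of at least 8% versus neutral control, with both replicates also reaching 8%; inconclusive = only one of the mean or replicate conditions met; inactive = mean below 8% and not both replicates reaching 8%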;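 also: cells transiently co-express mutant CFTR-F508del with the halide-sensitive YFP; corrector assay measuring rescue of mutant channel to the surface after 24 h compound exposure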
* marks the source's active call; other numbers are inactive results; ? = inconclusive; . = not tested or not shown; [ ] = remark or other dose.

SMILES	HIV Env fusion	PGC1a acetyl inh	PAX8 inh HTS	FN deposition inh	EWS-Fli inh	F508del corr
COc1ccc(Br)cc1S(=O)(=O)NNC(=O)c1c(C)nc2ccccn12	10	-2	11	5	7	2
O=C(N/N=C/c1ccc(O)c(O)c1)c1cccc(S(=O)(=O)N2CCCCC2)c1	15	.	13	.	4	-2
Nc1nonc1C(=O)NCCNCc1cc(Br)ccc1OCc1ccc(F)cc1	67*	.	.	8	.	.
CC1(C(=O)Nc2ccc3c(c2)OCO3)CCN1Cc1csc2ccccc12 (stereo not drawn)	63*	-15	-25	1	-3	0
O=C(Nc1ccc(F)cc1)c1sc2cc(C(F)(F)F)cnc2c1-c1cccs1	.	114*	.	.	.	.
Cc1ccc(S(=O)(=O)N(C)c2ccc(C(=O)N3CCN(Cc4ccc5c(c4)OCO5)CC3)cc2)cc1	83*	-28	.	.	.	.
O=C(Nc1ccc(F)cc1)N[C@@H]1C[C@@H]2O[C@@H](CO)CC[C@@H]2O[C@@H]1CCc1ccc(C2=CCCC2)cc1	.	-28	7	.	-4	-3
Cc1ccc(C(=O)NCc2ccccn2)cc1S(=O)(=O)N1CCCCC1	90*	-21	6	.	-3	-1
C[C@@H]1CN([C@@H](C)CO)C(=O)Cc2cc(NC(=O)Nc3ccc(C(F)(F)F)cc3)ccc2O[C@H]1CN(C)Cc1ccc(Oc2ccccc2)cc1	28[16.7 µM]	-14	94*	.	6	0
O=C(CNc1ccc(F)cc1Cl)Nc1cccc(S(=O)(=O)N2CCCCC2)c1	-3	5	-2	1	3	2
Fc1ccc(Cn2nnnc2C(c2ccc(Cl)cc2)N2CCSCC2)cc1 (stereo not drawn)	52*	-8	9	-2	.	.
Cc1cccc(NC(=O)C2CCN(S(=O)(=O)c3ccc4c(c3)OCCCO4)CC2)n1	83*	.	20	0	10	0
CC(=O)N1[C@H](CO)[C@H](c2ccccc2)C12CN(C(=O)c1ccccc1)C2	.	.	.	.	.	-3
CN1c2ccc(C3=CCCCC3)cc2[C@@H]2[C@@H](CCN2C(=O)Nc2ccc(F)cc2)[C@@H]1CO	.	-11	-11	-3	-11	2
C[C@@H]1CCCCO[C@@H](CN(C)C(=O)C2CCCCC2)[C@H](C)CN([C@@H](C)CO)C(=O)c2cc(NS(=O)(=O)c3ccc(Cl)cc3)ccc2O1	-26[16.7 µM]	-7	81*	-10	-20	-1
CO[C@@H]1CN(C)C(=O)c2ccc(NC(=O)c3cc(C)on3)cc2OC[C@H](C)N(CC2CC2)C[C@@H]1C	.	-3	-4	-6	-5	2
CC(C)CC#Cc1ccc2c(c1)O[C@H](CN(C)Cc1ccncc1)[C@@H](C)CN([C@H](C)CO)S2(=O)=O	32[16.7 µM]	1	21	.	28	0
N#C[C@@H]1[C@H](c2ccc(C#Cc3ccccc3F)cc2)[C@@H](CO)N1C(=O)C1CCCC1	.	-13	.	-14	2	2
Cc1ccc(S(=O)(=O)N(C)C[C@@H]2Oc3ccc(NC(=O)Nc4ccc(C(F)(F)F)cc4)cc3CC(=O)N([C@@H](C)CO)C[C@@H]2C)cc1	31[16.7 µM]	-5	81*	-55	51*	4
COc1cccc(/C=C2\SC(=S)N(CCCC(=O)N(CCO)c3ccccc3)C2=O)c1	9	.	65*	18	49	3
C[C@H](CO)N1C[C@H](C)[C@@H](CN(C)C)Oc2ncc(C#CC3CCCCC3)cc2C1=O	22[16.7 µM]	-7	.	2	4	-3
C[C@@H]1CN([C@@H](C)CO)S(=O)(=O)c2ccc(-c3ccc(C#N)cc3)cc2O[C@H]1CN(C)Cc1cccc(F)c1	17[16.7 µM]	-14	57	.	15	8.0*
COc1ccccc1N=C1SC(C(=O)Nc2cccc(Cl)c2Cl)C(N)=C1C(N)=O (stereo not drawn)	-15	-9	-6	-3	55*	9.5*
COCCN=c1scc(C)n1/N=C/C1CC2C=CC1C2 (stereo not drawn)	63*	.	-12	6	1	-6
CCOP(=O)(c1ccc(N(C)C)cc1)C(O)c1c(Cl)cccc1Cl (stereo not drawn)	8	-5	6	2	.	.
SMILES	HIV Env fusion	PGC1a acetyl inh	PAX8 inh HTS	FN deposition inh	EWS-Fli inh	F508del corr
O=C(CCN1CCCCC1)N[C@@H]1CC[C@@H](CCNC(=O)c2cc(Cl)cc(Cl)c2)O[C@H]1CO	-5[16.7 µM]	-2	-7	1	0	6
C[C@H](CO)N1C[C@H](C)[C@H](CN(C)S(=O)(=O)c2ccc(F)cc2)Oc2ccc(NC(=O)Nc3cccc4ccccc34)cc2CC1=O	83*[16.7 µM]	4	-7	.	-4	2
COc1cc(SC)ccc1C(=O)Nc1nc2ccccc2[nH]1	92*	.	114*	-5	94*	0
C[C@H](CO)N1C[C@H](C)[C@H](CN(C)C(=O)Nc2ccc(F)cc2)Oc2cc(-c3ccc(F)cc3)ccc2S1(=O)=O	-24[16.7 µM]	-6	.	16	5	-3
O=C(C[n+]1cc(-c2ccccc2)n2c1CCCCC2)c1ccc(Cl)cc1	-33	-6	40	-9	-15	-3
CCCNC(=O)N1[C@H](CO)[C@@H](c2ccccc2-c2cccc(C)c2)[C@@H]1C#N	.	3	-8	-5	-3	-3
Cc1ccc(-c2ccc3c(c2)O[C@@H](CN(C)Cc2ccccn2)[C@H](C)CN([C@@H](C)CO)S3(=O)=O)cc1	3[16.7 µM]	9	.	.	31	3
CC(=O)NC[C@H]1[C@@H](c2ccc(-c3ccccc3F)cc2)[C@@H](CO)N1C(C)=O	.	-8	5	-8	-10	-3
CCOc1ccc2c(CC)cc(=O)oc2c1OCC	.	7	102*	4	-5	-3
Nn1c(SCC(=O)N2CCCC2)nnc1C1CCCCC1	30	14	15	-3	-8	2
CO[C@@H]1CN(C)C(=O)c2cc(NC(=O)C3CCC3)ccc2OC[C@@H](C)N(Cc2ccncc2)C[C@@H]1C	-3[16.7 µM]	-5	.	-4	-4	6
CC(Sc1nc2cc([N+](=O)[O-])ccc2n1-c1ccc(F)cc1)C(=O)NCc1ccc2c(c1)OCO2 (stereo not drawn)	94*	-8	-4	-2	.	.
Cn1c(CCN2CCCCC2)nc2cc(NC(=O)COc3ccc(Cl)cc3)ccc21	7	11	37	15	1	0
COc1ccc2nc(NN=C(C)c3ccccn3)cc(C)c2c1	6	-27	32	9	33	-1
C[C@H](CO)N1C[C@H](C)[C@H](CN(C)S(=O)(=O)c2cccs2)Oc2ccc(NC(=O)C3CCCCC3)cc2CC1=O	61*[16.7 µM]	-6	-10	.	-5	1
C[C@@H]1CCCCO[C@H](CN(C)C(=O)C2CCCCC2)[C@@H](C)CN([C@H](C)CO)C(=O)c2cc(NS(=O)(=O)c3ccc(Cl)cc3)ccc2O1	-41[16.7 µM]	7	-2	-9	2	2
C[C@H]1CN([C@@H](C)CO)S(=O)(=O)c2ccc(C3=CCCCC3)cc2O[C@@H]1CN(C)Cc1ccccn1	11[16.7 µM]	-20	58	-4	65*	3
COc1cccc(NC(=O)C[C@H]2CC[C@H]3[C@H](COc4ccc(NC(=O)C5CCCC5)cc4C(=O)N3C)O2)c1	.	.	.	1	.	.

Bioassay records: PubChem, Broad Institute
